Results taken from ChEMBL document CHEMBL4020823, “Highly Selective, Potent, and Oral mTOR Inhibitor for Treatment of Cancer as Autophagy Inducer” (J Med Chem, 2018).
Active and inactive are the calls of the source. The calls are words filed in the database; no cut-off is given here.

Legend:
[1] = test system: SiHa; experiment: Cell cycle arrest in human SiHa cells assessed as accumulation at G0/G1 phase at 0.25 to 0.5 uM after 24 hrs by propidium iodide-staining based flow cytometric analysis; assay type: functional
Outline: (§1)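 Cells were seeded at 5 × 10^5 cells/mL. At 24 h after plating they were treated with increasing concentrations for 24 h, washed in PBS, and fixed in ice-cold 70% ethanol for at least 24 h. They were stained with propidium iodide plus RNase A for 30 min at 37 °C and analysed by flow cytometry for phase distribution.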

[2] = organism: Homo sapiens; experiment: Inhibition of mTORC1 in human MDA-MB-231 cells assessed as reduction in 4E-BP1 phosphorylation at Thr37/46 residues at 0.25 to 0.5 uM by Western blot analysis; assay type: cell-based
Outline: (§2)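 Cells treated with the indicated concentrations, then whole-cell lysates immunoblotted. mTORC1 activity read as S6 and 4E-BP1 phosphorylation; mTORC2 activity read as AKT Ser473 phosphorylation. Blocking in 5% skim milk, primary antibodies at 4 °C overnight, peroxidase-conjugated secondary, ECL detection.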

[3] = test system: MDA-MB-231; experiment: Cell cycle arrest in human MDA-MB-231 cells assessed as decrease in S-phase at 0.25 to 0.5 uM after 24 hrs by propidium iodide-staining based flow cytometric analysis; assay type: functional; outline: as §1
[4] = MRT (0 to infinity) in Sprague-Dawley rat at 20 mg/kg, po administered as single dose by HPLC analysis; assay type: ADME, organism-based; details: in vivo
Outline: (§3)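 Rats fasted overnight, then given a single 20 mg/kg dose either iv or po. Blood collected and centrifuged immediately to obtain plasma. Plasma drug levels measured by HPLC, and pharmacokinetic parameters derived from both routes.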

[5] = test system: Mus musculus; experiment: Down regulation of S6 phosphorylation at Ser240/244 residues in human T47D cells xenografted in BALB/c nude mouse administered via oral gavage after 3 weeks by hematoxylin and eosine staining based light microscopic assay; assay type: functional, cell-based
Outline: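 Tumours from the oral 3-week T-47D xenograft study were formalin-fixed, paraffin-embedded and cut into 5 μm sections. Sections were deparaffinized, rehydrated and incubated overnight at 4 °C with phospho-specific primary antibody at 1:100. Biotin secondary was applied for 1 h at room temperature, then ABC-peroxidase/DAB with hematoxylin counterstain. Sections were viewed by light microscopy.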

[6] = test system: T47D; experiment: Antitumor activity against human T47D cells xenografted in BALB/c nude mouse assessed as decrease in tumor growth at 60 mg/kg, po administered via gavage after 3 weeks relative to control; assay type: functional; details: 504 h, read-out: TGI
[7] = MRT (0 to infinity) in Sprague-Dawley rat at 20 mg/kg, iv administered as single dose by HPLC analysis; assay type: ADME, organism-based; details: in vivo; outline: as §3
[8] = target: PI3-kinase p110-alpha/p85-alpha (Homo sapiens) (UniProt P27986+P42336); experiment: Inhibition of full length recombinant human PI3K p110alpha/p85alpha at 1 uM relative to control; assay type: protein-complex assay
Outline: (§4)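 Eurofins KinaseProfiler panel with compound at a single 1 μM concentration. ATP at the Km of each kinase. Result is % inhibition, mean of two independent experiments.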

[9] = organism: Homo sapiens; experiment: Inhibition of mTORC1 in human MDA-MB-231 cells assessed as reduction in S6 phosphorylation at Ser 240/244 residues at 0.25 to 0.5 uM by Western blot analysis; assay type: cell-based; outline: as §2
[10] = organism: Homo sapiens; experiment: Inhibition of mTORC1 in human MCF7 cells assessed as reduction in 4E-BP1 phosphorylation at Thr37/46 residues at 0.25 to 0.5 uM by Western blot analysis; assay type: cell-based; outline: as §2
[11] = test system: Mus musculus; experiment: Toxicity in BALB/c nude mouse xenografted with human T47D cells assessed as decrease in body weight at 15 to 60 mg/kg, po administered via gavage for 3 weeks measured during compound dosing; assay type: organism-based; details: in vivo, 504 h
Outline: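 BALB/c nude mice, 6−8 weeks old, injected subcutaneously with 100 μL T-47D cells at 2 × 10^7 per mL in serum-free medium. At 100−120 mm3, randomized to 5 groups of 5: 15, 30 or 60 mg/kg/d, rapamycin 60 mg/kg/d, or vehicle. Dosed daily by intragastric route in DMSO for 3 weeks. Side effects checked daily; body weight every other day.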

[12] = organism: Homo sapiens; experiment: Inhibition of mTORC1 in human MDA-MB-231 cells assessed as reduction in 4E-BP1 phosphorylation at Ser65 residues at 0.25 to 0.5 uM by Western blot analysis; assay type: cell-based; outline: as §2
[13] = organism: Homo sapiens; experiment: Inhibition of mTORC1 in human MCF7 cells assessed as reduction in 4E-BP1 phosphorylation at Ser65 residues at 0.25 to 0.5 uM by Western blot analysis; assay type: cell-based; outline: as §2
[14] = test system: HeLa; experiment: Cell cycle arrest in human HeLa cells assessed as accumulation at G0/G1 phase at 0.5 to 1 uM after 24 hrs by propidium iodide-staining based flow cytometric analysis; assay type: functional; outline: as §1
[15] = organism: Homo sapiens; experiment: Inhibition of mTORC2 in human T47D cells assessed as reduction in AKT phosphorylation at Ser473 residues at 0.25 to 0.5 uM by Western blot analysis; assay type: cell-based
Outline: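 Cells exposed to a range of compound concentrations; whole-cell lysates immunoblotted for phospho-AKT (Ser473) as the mTORC2 readout, alongside S6 and 4E-BP1 phosphorylation for mTORC1. Membranes blocked in 5% skim milk, primary antibodies overnight at 4 °C, peroxidase-conjugated anti-mouse or anti-rabbit IgG secondary, ECL detection. Rapamycin as comparator.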

[16] = test system: MDA-MB-231; experiment: Induction of autophagy in human MDA-MB-231 cells assessed as increase in LC3-2 level at 0.25 to 0.5 uM after 48 hrs by Western blot analysis; assay type: functional, cell-based
Outline: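 Cells treated with test agents at several concentrations for 2 days (48 h). LC3B-II detected by Western blot on lysates, with β-actin as internal control. Membranes blocked in 5% skim milk, primary antibodies at 4 °C overnight, peroxidase-conjugated anti-mouse or anti-rabbit IgG secondary, ECL detection.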

[17] = test system: HeLa; experiment: Growth inhibition of human HeLa cells after 72 hrs by CCK8 assay; assay type: functional, cell-based
Outline: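 Cells were seeded at 2000–3000 per well and grown 24 h in serum-containing medium. They were then exposed to serially diluted compound for 72 h at 37 °C, 5% CO2. CCK8 reagent was added for 1–4 h and absorbance read at 450 nm. Inhibition = (AC − AS)/(AC − Ab) × 100%. IC50 is the average of at least three independent determinations.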

[18] = test system: HeLa; experiment: Cell cycle arrest in human HeLa cells assessed as decrease in S-phase at 0.5 to 1 uM after 24 hrs by propidium iodide-staining based flow cytometric analysis; assay type: functional; outline: as §1
[19] = target: Phosphatidylinositol 4,5-bisphosphate 3-kinase catalytic subunit gamma isoform (Homo sapiens) (UniProt P48736); experiment: Inhibition of full length recombinant human PI3K p120gamma at 1 uM relative to control; outline: as §4
[20] = test system: T47D; experiment: Antitumor activity against human T47D cells xenografted in BALB/c nude mouse assessed as decrease in tumor growth at 30 mg/kg, po administered via gavage after 3 weeks relative to control; assay type: functional; details: 504 h, read-out: TGI
[21] = organism: Homo sapiens; experiment: Inhibition of mTORC1 in human T47D cells assessed as reduction in S6 phosphorylation at Ser 240/244 residues at 0.25 to 0.5 uM by Western blot analysis; assay type: cell-based; outline: as §2
[22] = organism: Mus musculus; experiment: Inhibition of full length recombinant mouse p85alpha/PI3K p110alpha E542K mutant at 1 uM relative to control; outline: as §4

Chain of Phosphatidylinositol 4,5-bisphosphate 3-kinase catalytic subunit gamma isoform (Homo sapiens) (P48736 whole entry, looked up, canonical isoform): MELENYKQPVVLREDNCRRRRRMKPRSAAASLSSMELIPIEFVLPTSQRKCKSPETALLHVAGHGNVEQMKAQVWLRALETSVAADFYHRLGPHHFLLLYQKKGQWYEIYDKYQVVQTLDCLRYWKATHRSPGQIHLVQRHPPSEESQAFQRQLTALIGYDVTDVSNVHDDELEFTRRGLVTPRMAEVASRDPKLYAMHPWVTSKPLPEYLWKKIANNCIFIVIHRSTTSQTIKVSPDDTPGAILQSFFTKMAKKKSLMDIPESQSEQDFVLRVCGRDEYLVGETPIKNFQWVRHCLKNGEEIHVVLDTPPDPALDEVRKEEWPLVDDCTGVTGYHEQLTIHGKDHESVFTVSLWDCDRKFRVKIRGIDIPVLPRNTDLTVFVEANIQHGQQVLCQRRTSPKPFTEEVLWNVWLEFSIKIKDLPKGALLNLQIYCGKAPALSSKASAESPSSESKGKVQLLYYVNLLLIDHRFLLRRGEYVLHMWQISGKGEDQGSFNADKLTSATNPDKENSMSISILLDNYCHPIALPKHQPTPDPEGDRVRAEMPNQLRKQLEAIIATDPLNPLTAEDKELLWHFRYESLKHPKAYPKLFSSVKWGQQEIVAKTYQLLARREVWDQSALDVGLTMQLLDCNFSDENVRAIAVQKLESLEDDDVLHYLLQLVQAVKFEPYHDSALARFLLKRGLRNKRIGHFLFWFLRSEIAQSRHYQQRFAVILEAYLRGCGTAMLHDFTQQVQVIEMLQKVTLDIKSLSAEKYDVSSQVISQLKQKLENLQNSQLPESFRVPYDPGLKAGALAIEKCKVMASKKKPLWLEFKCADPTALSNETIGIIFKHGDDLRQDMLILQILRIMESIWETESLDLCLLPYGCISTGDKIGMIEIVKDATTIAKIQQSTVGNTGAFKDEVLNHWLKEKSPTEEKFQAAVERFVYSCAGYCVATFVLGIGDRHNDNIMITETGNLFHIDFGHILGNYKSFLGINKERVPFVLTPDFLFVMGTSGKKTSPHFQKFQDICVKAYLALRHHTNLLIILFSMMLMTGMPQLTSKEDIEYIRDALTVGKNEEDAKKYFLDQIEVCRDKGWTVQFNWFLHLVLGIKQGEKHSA

- MRT inf [4]: 16.3 h
- MRT inf [7]: 11.6 h
- inhibition [8]: 10%
- IC50 [17]: 441 nM
- inhibition [19]: 4%
- inhibition [22]: 10%
SMILES: N#CCN1CCC(n2c(=O)cnc3cnc4ccc(-c5ccc(N)nc5)cc4c32)CC1
- Activity [1]: Active
- inhibition [2]: Active
- Activity [3]: Active
- Activity [5]: Dose-dependent effect
- inhibition in vivo at 60 mg/kg [6]: 83.7%
- inhibition [9]: Active
- inhibition [10]: Active
- Activity [11]: Non-Toxic
- inhibition [12]: Active
- inhibition [13]: Active
- Activity [14]: Active
- inhibition [15]: Active
- Activity [16]: Active
- Activity [18]: Active
- inhibition in vivo at 30 mg/kg [20]: 75.6%
- inhibition [21]: Active
